Measurements: ChEMBL document CHEMBL3856257, “Benzo[b]thiophene-2-carboxamide derivatives as potent urotensin-II receptor antagonists” (Bioorg Med Chem Lett, 2016)

Molecular target: T1, Urotensin-2 receptor (Homo sapiens, UniProt Q9UKP6)
T1 sequence (Q9UKP6 whole entry): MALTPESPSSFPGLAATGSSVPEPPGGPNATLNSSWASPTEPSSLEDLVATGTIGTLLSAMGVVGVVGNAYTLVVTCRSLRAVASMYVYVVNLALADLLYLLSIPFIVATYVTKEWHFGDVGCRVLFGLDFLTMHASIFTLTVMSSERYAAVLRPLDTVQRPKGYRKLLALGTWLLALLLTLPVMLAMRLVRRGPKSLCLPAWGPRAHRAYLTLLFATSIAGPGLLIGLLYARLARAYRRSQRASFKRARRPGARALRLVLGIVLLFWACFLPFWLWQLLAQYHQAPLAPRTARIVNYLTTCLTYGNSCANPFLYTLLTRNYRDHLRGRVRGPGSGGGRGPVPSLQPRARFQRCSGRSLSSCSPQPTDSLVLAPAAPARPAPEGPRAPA
Test: Displacement of europium-labeled urotensin-2 from human recombinant urotensin-2 receptor expressed in HEK293 cell membranes after 90 mins by filtration based time resolved fluorometric assay
Conditions: not given
Summary of the method: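 Competitive binding against Eu-labeled U-II on membranes of HEK293 cells expressing human UT receptor, read by time-resolved fluorometry. IC50 values are means of at least two measurements.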

Row | SMILES | IC50 [nM]
1 | O=C(NC1CCN(Cc2ccc(OC3CCNCC3)c(Br)c2)CC1)c1cc2cc(Cl)ccc2s1 | 51
2 | N#Cc1ccc2cc(C(=O)NC3CCN(Cc4ccc(OC5CCNCC5)c(Br)c4)CC3)sc2c1 | 80
3 | Cc1ccc(-c2ccc3cc(C(=O)NC4CCN(Cc5ccc(OC6CCNCC6)c(Br)c5)CC4)sc3c2)cc1 | 140
4 | O=C(NC1CCN(Cc2ccc(OC3CCNCC3)c(Br)c2)CC1)c1cc2cc(C(F)(F)F)ccc2s1 | 100
5 | O=C(NC1CCN(Cc2ccc(OC3CCNCC3)c(Br)c2)CC1)c1cc2ccc(-c3ccc(Cl)cc3)cc2s1 | 140
6 | COc1ccccc1-c1ccc2cc(C(=O)NC3CCN(Cc4ccc(OC5CCNCC5)c(Br)c4)CC3)sc2c1 | 560
7 | O=C(NC1CCN(Cc2ccc(OC3CCNCC3)c(Br)c2)CC1)c1cc2cc(F)ccc2s1 | 53
8 | O=C(NC1CCN(Cc2ccc(OC3CCNCC3)c(Br)c2)CC1)c1cc2cc(-c3ccccc3)ccc2s1 | 310
9 | O=C(NC1CCN(Cc2ccc(OC3CCNCC3)c(Br)c2)CC1)c1ccccn1 | 120
10 | Cc1ccc2sc(C(=O)NC3CCN(Cc4ccc(OC5CCNCC5)c(Br)c4)CC3)cc2c1 | 74
11 | O=C(NC1CCN(Cc2ccc(OC3CCNCC3)c(Br)c2)CC1)c1ccno1 | 340
12 | O=C(NC1CCN(Cc2ccc(OC3CCNCC3)c(Br)c2)CC1)c1cc2cc([N+](=O)[O-])ccc2s1 | 49
13 | O=C(NC1CCN(Cc2ccc(OC3CCNCC3)c(Br)c2)CC1)c1cc2ccc(-c3ccc(F)cc3)cc2s1 | 74
14 | COc1cccc(-c2ccc3cc(C(=O)NC4CCN(Cc5ccc(OC6CCNCC6)c(Br)c5)CC4)sc3c2)c1 | 87

The remaining molecules from weak to strong by IC50, led by results:

Row | IC50 [nM] | SMILES
15 | 970 | O=C(NC1CCN(Cc2ccc(OC3CCNCC3)c(Br)c2)CC1)c1cscn1
16 | 770 | O=C(NC1CCN(Cc2ccc(OC3CCNCC3)c(Br)c2)CC1)c1ccco1
17 | 610 | O=C(NC1CCN(Cc2ccc(OC3CCNCC3)c(Br)c2)CC1)c1cnccn1
18 | 180 | CCc1ccc2sc(C(=O)NC3CCN(Cc4ccc(OC5CCNCC5)c(Br)c4)CC3)cc2c1
19 | 130 | O=C(NC1CCN(Cc2ccc(OC3CCNCC3)c(Br)c2)CC1)c1cccs1
20 | 100 | COc1ccc2sc(C(=O)NC3CCN(Cc4ccc(OC5CCNCC5)c(Br)c4)CC3)cc2c1
21 | 90 | O=C(NC1CCN(Cc2ccc(OC3CCNCC3)c(Br)c2)CC1)c1cc2ccc(-c3ccccc3)cc2s1
22 | 86 | O=C(NC1CCN(Cc2ccc(OC3CCNCC3)c(Br)c2)CC1)c1cc2cc(Br)ccc2s1
23 | 63 | O=C(NC1CCN(Cc2ccc(OC3CCNCC3)c(Br)c2)CC1)c1cc2ccccc2s1
24 | 49 | COc1ccc(-c2ccc3cc(C(=O)NC4CCN(Cc5ccc(OC6CCNCC6)c(Br)c5)CC4)sc3c2)cc1
25 | 25 | N#Cc1ccc2sc(C(=O)NC3CCN(Cc4ccc(OC5CCNCC5)c(Br)c4)CC3)cc2c1

Molecular target: CYP2D6 (Homo sapiens, UniProt P10635)
Sequence (P10635 whole entry): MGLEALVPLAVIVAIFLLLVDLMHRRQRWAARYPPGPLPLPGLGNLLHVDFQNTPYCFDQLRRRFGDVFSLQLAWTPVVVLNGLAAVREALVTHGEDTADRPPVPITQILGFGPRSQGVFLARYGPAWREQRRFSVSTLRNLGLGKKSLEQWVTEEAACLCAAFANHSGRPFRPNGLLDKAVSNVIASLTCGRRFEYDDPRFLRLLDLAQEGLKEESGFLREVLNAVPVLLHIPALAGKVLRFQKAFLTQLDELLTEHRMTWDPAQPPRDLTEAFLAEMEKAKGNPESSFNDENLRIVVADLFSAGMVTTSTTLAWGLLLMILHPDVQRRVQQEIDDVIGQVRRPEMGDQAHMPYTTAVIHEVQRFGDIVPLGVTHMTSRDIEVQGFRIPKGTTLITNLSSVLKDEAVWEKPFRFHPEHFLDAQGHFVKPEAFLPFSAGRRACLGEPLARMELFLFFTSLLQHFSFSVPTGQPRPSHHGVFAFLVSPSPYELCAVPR
Test: Inhibition of CYP2D6 (unknown origin) at 10 uM
Format: ADME
Conditions: not given

Row | inhibition at 10 µM [%] | SMILES
26 | 55 | N#Cc1ccc2sc(C(=O)NC3CCN(Cc4ccc(OC5CCNCC5)c(Br)c4)CC3)cc2c1

System: not listed separately
Test: Metabolic stability in rat liver microsomes after 30 mins
Format: ADME
Conditions: read-out: Stability

Row | remaining at 0.5 h [%] | SMILES
27 | 74 | N#Cc1ccc2sc(C(=O)NC3CCN(Cc4ccc(OC5CCNCC5)c(Br)c4)CC3)cc2c1

Molecular target: CYP3A4 (Homo sapiens, UniProt P08684)
Sequence (P08684 whole entry): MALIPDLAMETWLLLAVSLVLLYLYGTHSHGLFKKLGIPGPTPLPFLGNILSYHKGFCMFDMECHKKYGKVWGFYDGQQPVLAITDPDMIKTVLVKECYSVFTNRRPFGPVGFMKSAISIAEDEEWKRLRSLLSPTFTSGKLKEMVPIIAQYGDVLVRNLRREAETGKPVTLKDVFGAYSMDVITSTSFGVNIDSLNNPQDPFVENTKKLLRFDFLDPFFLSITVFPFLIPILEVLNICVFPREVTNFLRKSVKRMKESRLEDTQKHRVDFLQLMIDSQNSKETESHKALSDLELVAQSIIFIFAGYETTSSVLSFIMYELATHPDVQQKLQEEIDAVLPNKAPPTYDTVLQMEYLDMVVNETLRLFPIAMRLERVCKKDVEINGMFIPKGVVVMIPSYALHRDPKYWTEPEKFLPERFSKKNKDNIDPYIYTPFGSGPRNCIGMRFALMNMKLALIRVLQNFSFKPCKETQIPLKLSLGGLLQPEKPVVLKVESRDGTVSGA
Test: Inhibition of CYP3A4 (unknown origin) at 10 uM
Format: ADME
Conditions: not given

Row | inhibition at 10 µM [%] | SMILES
28 | 75 | N#Cc1ccc2sc(C(=O)NC3CCN(Cc4ccc(OC5CCNCC5)c(Br)c4)CC3)cc2c1

System: not listed separately
Test: Metabolic stability in human liver microsomes after 30 mins
Format: ADME
Conditions: read-out: Stability

Row | remaining at 0.5 h [%] | SMILES
29 | 85 | N#Cc1ccc2sc(C(=O)NC3CCN(Cc4ccc(OC5CCNCC5)c(Br)c4)CC3)cc2c1
